This note sets out measurements from ChEMBL document CHEMBL1914299, “Synthesis and antitumor activity of β-carboline 3-(substituted-carbohydrazide) derivatives” (Bioorg Med Chem, 2011).

Experiment [1] deals with Mus musculus. The experiment can be described thus: Antitumor activity against mouse Ehrlich Ascitic tumor xenografted in BALB/c mouse assessed as reduction of tumor volume in paw at 10 mg/kg, ip administered every 3 days for 15 days measured on day 9 by plethysmograph analysis. Further details: dose 10 mg/kg. The class given is functional, organism-based.
Experiment [2] relates to K562. The experiment in a line: Antitumor activity against human K562 cells by SRB colorimetric assay. The class given is functional, cell-based. The gist of the method: (§1)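 NCI sulforhodamine B colorimetric growth assay in 96-well plates. Each compound tested at four concentrations in 10-fold dilutions. Doxorubicin as positive control. IC50 taken from concentration–response curves as the concentration giving 50% reduction in cell growth versus untreated control cells.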

Experiment [3] deals with 786-0. The experiment can be described thus: Antitumor activity against human 786-0 cells by SRB colorimetric assay. The class given is functional, cell-based. The gist of the method:
as §1

Experiment [4] concerns HT-29. The experiment in a line: Antitumor activity against human HT-29 cells by SRB colorimetric assay. The class given is functional, cell-based. The gist of the method:
as §1

Experiment [5] relates to MCF7. The experiment can be described thus: Antitumor activity against human MCF7 cells by SRB colorimetric assay. The class given is functional, cell-based. The gist of the method: as §1
In experiment [6] the test system is UACC-62. The experiment in a line: Antitumor activity against human UACC62 cells by SRB colorimetric assay. The class given is functional, cell-based. An outline of the steps:
as §1

Experiment [7] relates to NCI-H460. The experiment can be described thus: Antitumor activity against human NCI-H460 cells by SRB colorimetric assay. The class given is functional, cell-based. The gist of the method: as §1
Experiment [8] in a line: Antitumor activity against human PCO3 cells by SRB colorimetric assay. The class given is functional, cell-based. The gist of the method:
as §1

Experiment [9] has as its system OVCAR. The experiment in a line: Antitumor activity against human OVCAR cells by SRB colorimetric assay. The class given is functional, cell-based. An outline of the steps: as §1

Calls of active or inactive are those of the source. No cut-off for these calls is given here.

As for `O=c1[nH]cc(F)c(=O)[nH]1`, the outcome in experiment [1] was Active.

`CN(C)c1ccc(/C=N/NC(=O)c2cc3c4ccccc4n(C)c3c(-c3cccc([N+](=O)[O-])c3)n2)cc1`: the concentration for half-maximal inhibition (IC50) is > 100 µM in experiment [2]; 1.24 µM in [3]; > 100 µM in [4]; > 100 µM in experiment [5]; > 100 µM in experiment [6]; > 100 µM in [7]. Further, the IC50 in experiment [8] and in experiment [9] was > 100 µM throughout.

On to `COc1ccc(-c2nc(C(=O)N/N=C/c3ccccc3Cl)cc3c4ccccc4n(C)c23)cc1`, for which the IC50 was > 100 µM in [2]; > 100 µM in experiment [3]; > 100 µM in experiment [4]; 14 µM in experiment [5]; > 100 µM in experiment [6]; > 100 µM in [7]. Besides, the IC50 in [8] and in [9] was > 100 µM in each case.

Consider `CC(C)=NNC(=O)c1cc2c([nH]c3ccccc32)c(-c2ccccc2Cl)n1`, for which the IC50 in experiment [2] was 21.7 µM; in [3] it was > 100 µM; in [4] it was 38.9 µM; in experiment [5], 26.7 µM; in [6], 19.1 µM; in [7] it was > 100 µM. In addition, the values for the 50% inhibitory concentration (IC50) in experiment [8] and in [9] were 25.6 µM and 64.2 µM, respectively.

Take `O=C(N/N=C/c1ccc([N+](=O)[O-])cc1)c1cc2c([nH]c3ccccc32)c(-c2ccc(O)cc2)n1`: the IC50 in experiment [2] was 3.73 µM; in experiment [3] it was 9.58 µM; in experiment [4], 3.87 µM; in experiment [5], 12.3 µM; in experiment [6], 4.46 µM; in [7], > 100 µM. In addition, the 50% inhibitory concentration (IC50) in experiment [8] was found to be 12.8 µM; in experiment [9], 51 µM.

Take `O=C(N/N=C/c1ccccc1Cl)c1cc2c([nH]c3ccccc32)c(-c2ccc([N+](=O)[O-])cc2)n1`: the 50% inhibitory concentration (IC50) came out at 6.35 µM in experiment [2]; 2.75 µM in experiment [3]; 3.85 µM in experiment [4]; 18 µM in experiment [5]; 2.53 µM in experiment [6]; 38.1 µM in experiment [7]. In addition, the half-maximal inhibitory concentration (IC50) in [8] is 18 µM; in experiment [9], 4.55 µM.

Consider `COc1ccc(-c2nc(C(=O)N/N=C/c3ccccc3)cc3c4ccccc4n(C)c23)cc1`, for which the IC50 in experiment [2] is > 100 µM; in experiment [3], 1.39 µM; in experiment [4] it was > 100 µM; in experiment [5], > 100 µM; in experiment [6] it was > 100 µM; in experiment [7], > 100 µM. In addition, the IC50 in [8] and in experiment [9] was > 100 µM each time.

Consider `O=C(NN=C1CCCCC1)c1cc2c([nH]c3ccccc32)c(-c2ccccc2)n1`, for which the IC50 in [2] was 55.9 µM; in [3] it was > 100 µM; in experiment [4], 47.3 µM; in experiment [5], 32.5 µM; in [6], 31.2 µM; in [7] it was 68.9 µM. Besides, the half-inhibitory concentration (IC50) was 27.5 µM in experiment [8] and 78 µM in experiment [9].

Consider `Cn1c2ccccc2c2cc(C(=O)N/N=C/c3ccccc3Cl)nc(-c3ccccc3)c21`, for which the IC50 in [2], in [3], in experiment [4], in experiment [5], in [6] and in experiment [7] was > 100 µM in each case. Moreover, the concentration for half-maximal inhibition (IC50) in experiment [8] and in [9] was > 100 µM each time.

As to `COc1ccc(-c2nc(C(=O)N/N=C/c3ccc([N+](=O)[O-])cc3)cc3c2[nH]c2ccccc23)cc1`, the 50% inhibitory concentration (IC50) in experiment [2], in experiment [3], in [4], in experiment [5], in experiment [6] and in [7] was > 100 µM each time. Besides, the concentration for half-maximal inhibition (IC50) in experiment [8] and in experiment [9] was > 100 µM in each case.

Consider `O=C(N/N=C/c1ccccc1)c1cc2c([nH]c3ccccc32)c(-c2ccccc2)n1`, for which the IC50 in experiment [2] was 79.5 µM; in experiment [3], > 100 µM; in [4], > 100 µM; in experiment [5], 15.7 µM; in experiment [6], 25.9 µM; in experiment [7], 8.49 µM. For the same molecule, the IC50 in experiment [8] came out at 11.6 µM; in experiment [9] it was 10.6 µM.

`O=C(N/N=C/c1ccccc1)c1cc2c([nH]c3ccccc32)c(-c2ccc(O)cc2)n1`: the IC50 came to 4.31 µM in experiment [2]; 4.32 µM in [3]; 4.32 µM in [4]; 8.94 µM in experiment [5]; 3.18 µM in experiment [6]; 19.8 µM in experiment [7]. For the same molecule, the results for the IC50 in experiment [8] and in [9] were 2.25 µM and 1.26 µM, respectively.

Take `CC(C)=NNC(=O)c1cc2c([nH]c3ccccc32)c(-c2ccc(N(C)C)cc2)n1`: the IC50 in experiment [2] came to 23.4 µM; in experiment [3] it was 26.5 µM; in [4], 35.6 µM; in experiment [5], 16.8 µM; in [6], 10.1 µM; in [7], 25.4 µM. The IC50 in experiment [8] was 19 µM; in experiment [9] it was 40.5 µM.

For the molecule `COc1ccc(-c2nc(C(=O)NN=C3CCCCC3)cc3c2[nH]c2ccccc23)cc1`, the IC50 in experiment [2] came to 10.3 µM; in experiment [3], 18.6 µM; in experiment [4], 14 µM; in [5], 9.14 µM; in experiment [6], 11.7 µM; in [7] it was 20.2 µM. Besides, the concentration for half-maximal inhibition (IC50) was 10.3 µM in [8] and 12.8 µM in experiment [9].

In the case of `COc1ccc(/C=N/NC(=O)c2cc3c([nH]c4ccccc43)c(-c3ccc(OC)cc3)n2)cc1`, the 50% inhibitory concentration (IC50) in [2] is > 100 µM; in experiment [3], > 100 µM; in experiment [4], > 100 µM; in experiment [5], 71.4 µM; in experiment [6], 91.4 µM; in [7], 35.1 µM. In addition, the half-inhibitory concentration (IC50) in [8] and in experiment [9] was > 100 µM in each case.

With `COc1ccc(-c2nc(C(=O)NN=C3CCCC3)cc3c2[nH]c2ccccc23)cc1`, the IC50 was > 100 µM in experiment [2]; > 100 µM in [3]; > 100 µM in [4]; > 100 µM in [5]; 76.4 µM in experiment [6]; > 100 µM in experiment [7]. Moreover, the half-maximal inhibitory concentration (IC50) in experiment [8] and in [9] was > 100 µM throughout.

As for `O=C(N/N=C/c1ccccc1)c1cc2c([nH]c3ccccc32)c(-c2cccc([N+](=O)[O-])c2)n1`, the IC50 in experiment [2] came to 1.24 µM; in experiment [3], 3.76 µM; in experiment [4] it was 1.93 µM; in experiment [5], 2.61 µM; in [6] it was 1.19 µM; in experiment [7], 1.93 µM. In addition, the figures for the IC50 in experiment [8] and in experiment [9] were > 100 µM and 6.14 µM, respectively.

For the molecule `COc1ccc(-c2nc(C(=O)N/N=C/c3ccc(N(C)C)cc3)cc3c2[nH]c2ccccc23)cc1`, the half-maximal inhibitory concentration (IC50) in [2], in experiment [3], in experiment [4], in [5], in [6] and in experiment [7] was > 100 µM throughout. In addition, the IC50 in experiment [8] and in experiment [9] was > 100 µM throughout.

Take `O=C(NN=C1CCCC1)c1cc2c([nH]c3ccccc32)c(-c2ccc(O)cc2)n1`: the half-inhibitory concentration (IC50) in experiment [2] was > 100 µM; in experiment [3], > 100 µM; in experiment [4] it was > 100 µM; in [5], 78.1 µM; in experiment [6] it was > 100 µM; in experiment [7] it was > 100 µM. Further, the IC50 in experiment [8] and in experiment [9] was > 100 µM throughout.

As to `O=C(N/N=C/c1ccccc1Cl)c1cc2c([nH]c3ccccc32)c(-c2ccc(O)cc2)n1`, the IC50 in experiment [2] stood at 1.65 µM; in experiment [3], 3.22 µM; in experiment [4], 1.71 µM; in experiment [5] it was 7.01 µM; in [6], 1.56 µM; in experiment [7] it was 2.18 µM. The IC50 in experiment [8] worked out at 2.03 µM; in experiment [9] it was 1.83 µM.

For the molecule `CC(C)=NNC(=O)c1cc2c([nH]c3ccccc32)c(-c2ccc(O)cc2)n1`, the IC50 in experiment [2] is 18.1 µM; in experiment [3], 24.3 µM; in experiment [4] it was > 100 µM; in [5] it was 24.3 µM; in experiment [6] it was 35.4 µM; in experiment [7], 38.1 µM. For the same molecule, the results for the IC50 in [8] and in experiment [9] were 19.7 µM and > 100 µM, respectively.

Consider `O=C(NN=C1CCCCC1)c1cc2c([nH]c3ccccc32)c(-c2cccc([N+](=O)[O-])c2)n1`, for which the IC50 was 87.1 µM in experiment [2]; > 100 µM in experiment [3]; > 100 µM in [4]; > 100 µM in experiment [5]; > 100 µM in [6]; > 100 µM in experiment [7]. In addition, the IC50 in experiment [8] and in [9] was > 100 µM throughout.

On to `COc1ccc(-c2nc(C(=O)N/N=C/c3ccccc3)cc3c2[nH]c2ccccc23)cc1`, for which the half-inhibitory concentration (IC50) in experiment [2] was found to be 3.22 µM; in experiment [3], 93.4 µM; in experiment [4], 36 µM; in experiment [5] it was 36 µM; in experiment [6] it was 3.45 µM; in experiment [7], 3.45 µM. Also, the half-maximal inhibitory concentration (IC50) in experiment [8] amounted to 26.5 µM; in experiment [9], 32.3 µM.

Regarding `CN(C)c1ccc(/C=N/NC(=O)c2cc3c([nH]c4ccccc43)c(-c3ccc([N+](=O)[O-])cc3)n2)cc1`, the concentration for half-maximal inhibition (IC50) in experiment [2], in [3], in experiment [4], in experiment [5], in experiment [6] and in experiment [7] was > 100 µM each time. In addition, the IC50 in experiment [8] and in experiment [9] was > 100 µM in each case.

As to `O=C(NN=C1CCCCC1)c1cc2c([nH]c3ccccc32)c(-c2ccc(O)cc2)n1`, the IC50 in experiment [2] came to 10.3 µM; in experiment [3], 15 µM; in experiment [4] it was 10.3 µM; in [5], 8.33 µM; in [6], 7.86 µM; in experiment [7] it was 13.2 µM. For the same molecule, the IC50 in experiment [8] turned out to be 7.68 µM; in experiment [9], 13.2 µM.
